Data published in ChEMBL document CHEMBL3297695, “Sesquiterpenoids from Pittocaulon filare” (2014).

What was measured:
Mus musculus [1] = experiment: Antiinflammatory activity against CD1 mouse ear edema model assessed as reduction of TPA-induced ear edema measured per ear administered topically 10 mins prior to TPA challenge measured after 4 hrs; assay type: functional
How it was run: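 Male CD-1 mice (25−30 g), housed at 27 ± 1 °C on a 12/12 h light−dark cycle with food and water ad libitum. Compounds were applied topically to the ear in acetone−CH2Cl2 (1:1). Edema was induced by TPA and quantified as the weight of ear biopsies taken 4 h after sample application. The ID50 is expressed in μmol/ear. Data are mean ± SEM.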

Mus musculus [2] = experiment: Antiinflammatory activity against TPA-induced CD1 mouse ear edema model assessed as neutrophil infiltration by measuring myeloperoxidase content at 1 umol/ear administered topically 10 mins prior to TPA challenge measured after 4 hrs relative to control; assay type: functional
How it was run: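 Male CD-1 mice (25−30 g), ear edema induced by TPA. Compounds were applied topically at 1 μmol/ear in acetone−CH2Cl2 (1:1). MPO activity, used as a marker of neutrophils, was measured in ear biopsies taken 4 h after application by an adapted Bradley/Suzuki method. Results are given as % MPO content, mean ± SEM, analysed by ANOVA with Dunnett test against control.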

Row | Structure (SMILES) | Activity (Mus musculus [1]) | ID50 (Mus musculus [1]) [µmol] | Activity (Mus musculus [2]) [%]
1 | C=C1[C@@H]2CC(=O)[C@H]([C@@H](C)OC(C)=O)[C@H]2[C@H](C(C)C)[C@@H](OC(=O)[C@@H](C)CC)[C@H]1OC(=O)/C=C(\C)CC | Dose-dependent effect | 0.17 | 12.67
2 | C=C1[C@H]2[C@@H](/C(=C/C)C(=O)[C@H]2OC(=O)[C@@H](C)CC)[C@H]([C@@]2(C)CO2)[C@@H](OC(=O)[C@@H](C)CC)[C@H]1OC(=O)/C=C(\C)CC | Dose-dependent effect | 0.55 | 11.07
3 | C=C1[C@H]2[C@@H]([C@@H]([C@@H](C)OC(C)=O)C(=O)[C@H]2OC(=O)[C@@H](C)CC)[C@H]([C@@]2(C)CO2)[C@@H](OC(=O)[C@@H](C)CC)[C@H]1OC(=O)/C=C(\C)CC | Dose-dependent effect | 0.18 | 19.05
4 | COc1ccc2c(c1)c(CC(=O)O)c(C)n2C(=O)c1ccc(Cl)cc1 [INDOMETHACIN] |  | 0.24 | 8.83
